Data taken from ChEMBL document CHEMBL1140730, “Validation of diacyl glycerolacyltransferase I as a novel target for the treatment of obesity and dyslipidemia using a potent and selective small molecule inhibitor” (J Med Chem, 2008).
The source made the active and inactive calls. The calls are words filed in the database; no cut-off is given here.

Key:
[1] = target: T1, Diacylglycerol O-acyltransferase 1 (Mus musculus, UniProt Q9Z2A7); experiment: Inhibition of mouse recombinant DGAT1 expressed in Sf9 cells
T1 sequence (Q9Z2A7 whole entry): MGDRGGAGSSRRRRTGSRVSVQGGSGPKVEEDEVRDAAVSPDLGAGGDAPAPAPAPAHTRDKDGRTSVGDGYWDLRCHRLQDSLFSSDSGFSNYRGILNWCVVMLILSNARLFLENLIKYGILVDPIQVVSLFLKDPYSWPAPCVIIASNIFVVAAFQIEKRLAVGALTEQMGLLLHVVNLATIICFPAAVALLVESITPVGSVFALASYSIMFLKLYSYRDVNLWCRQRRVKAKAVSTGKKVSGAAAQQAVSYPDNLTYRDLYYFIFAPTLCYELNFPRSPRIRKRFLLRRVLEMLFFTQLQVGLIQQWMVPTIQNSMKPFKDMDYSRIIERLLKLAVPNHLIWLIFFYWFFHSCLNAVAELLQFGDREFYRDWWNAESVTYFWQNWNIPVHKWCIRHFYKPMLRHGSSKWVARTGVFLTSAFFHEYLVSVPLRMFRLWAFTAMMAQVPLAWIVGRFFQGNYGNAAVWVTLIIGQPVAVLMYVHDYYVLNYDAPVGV

[2] = target: T2, Diacylglycerol O-acyltransferase 1 (Homo sapiens, UniProt O75907); experiment: Inhibition of human recombinant DGAT1 expressed in Sf9 cells
T2 sequence (O75907 whole entry): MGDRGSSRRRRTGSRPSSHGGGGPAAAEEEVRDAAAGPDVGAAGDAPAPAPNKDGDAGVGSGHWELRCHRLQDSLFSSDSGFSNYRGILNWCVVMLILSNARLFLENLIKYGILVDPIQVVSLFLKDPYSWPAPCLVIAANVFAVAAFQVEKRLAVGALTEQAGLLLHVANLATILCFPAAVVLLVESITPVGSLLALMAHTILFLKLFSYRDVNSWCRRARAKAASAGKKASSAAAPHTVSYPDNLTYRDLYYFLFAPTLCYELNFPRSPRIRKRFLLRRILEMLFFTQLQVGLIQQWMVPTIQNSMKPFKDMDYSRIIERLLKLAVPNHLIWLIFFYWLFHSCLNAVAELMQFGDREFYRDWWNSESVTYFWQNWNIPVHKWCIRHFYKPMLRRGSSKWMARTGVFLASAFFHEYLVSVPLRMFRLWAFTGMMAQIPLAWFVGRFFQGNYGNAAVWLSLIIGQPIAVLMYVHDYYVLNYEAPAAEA

[3] = target: T3, Diacylglycerol O-acyltransferase 2 (Mus musculus) (UniProt Q9DCV3); experiment: Inhibition of mouse DGAT2
T3 sequence (whole entry): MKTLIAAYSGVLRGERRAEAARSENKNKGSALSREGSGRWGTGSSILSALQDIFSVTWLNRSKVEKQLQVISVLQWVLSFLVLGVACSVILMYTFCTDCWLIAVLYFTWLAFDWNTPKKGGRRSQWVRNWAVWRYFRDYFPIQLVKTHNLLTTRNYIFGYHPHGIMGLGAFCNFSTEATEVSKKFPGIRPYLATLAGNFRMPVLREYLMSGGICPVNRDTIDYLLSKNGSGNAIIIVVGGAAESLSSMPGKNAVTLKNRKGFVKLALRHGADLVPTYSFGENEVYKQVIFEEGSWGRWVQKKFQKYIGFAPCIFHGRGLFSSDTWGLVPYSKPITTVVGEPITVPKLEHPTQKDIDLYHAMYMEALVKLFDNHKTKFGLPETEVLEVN

[4] = target: T4, Sterol O-acyltransferase 1 (Homo sapiens) (UniProt P35610); experiment: Inhibition of human ACAT1
T4 sequence (whole entry): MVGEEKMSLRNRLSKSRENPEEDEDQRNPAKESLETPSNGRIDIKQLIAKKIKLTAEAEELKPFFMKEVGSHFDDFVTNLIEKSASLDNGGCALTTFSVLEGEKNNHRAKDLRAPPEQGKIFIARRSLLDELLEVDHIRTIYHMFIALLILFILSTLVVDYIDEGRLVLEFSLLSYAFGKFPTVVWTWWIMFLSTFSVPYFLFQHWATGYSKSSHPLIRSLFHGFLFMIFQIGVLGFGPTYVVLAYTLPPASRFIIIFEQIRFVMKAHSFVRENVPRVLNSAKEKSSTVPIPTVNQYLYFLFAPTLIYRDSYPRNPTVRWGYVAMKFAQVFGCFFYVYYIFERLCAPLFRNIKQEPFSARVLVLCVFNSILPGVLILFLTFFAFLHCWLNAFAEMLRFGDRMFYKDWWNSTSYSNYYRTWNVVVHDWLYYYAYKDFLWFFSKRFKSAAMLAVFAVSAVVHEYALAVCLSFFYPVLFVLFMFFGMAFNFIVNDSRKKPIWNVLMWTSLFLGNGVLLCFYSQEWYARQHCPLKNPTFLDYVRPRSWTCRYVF

[5] = target: T5, Sterol O-acyltransferase 2 (Homo sapiens) (UniProt O75908); experiment: Inhibition of human ACAT2
T5 sequence (whole entry): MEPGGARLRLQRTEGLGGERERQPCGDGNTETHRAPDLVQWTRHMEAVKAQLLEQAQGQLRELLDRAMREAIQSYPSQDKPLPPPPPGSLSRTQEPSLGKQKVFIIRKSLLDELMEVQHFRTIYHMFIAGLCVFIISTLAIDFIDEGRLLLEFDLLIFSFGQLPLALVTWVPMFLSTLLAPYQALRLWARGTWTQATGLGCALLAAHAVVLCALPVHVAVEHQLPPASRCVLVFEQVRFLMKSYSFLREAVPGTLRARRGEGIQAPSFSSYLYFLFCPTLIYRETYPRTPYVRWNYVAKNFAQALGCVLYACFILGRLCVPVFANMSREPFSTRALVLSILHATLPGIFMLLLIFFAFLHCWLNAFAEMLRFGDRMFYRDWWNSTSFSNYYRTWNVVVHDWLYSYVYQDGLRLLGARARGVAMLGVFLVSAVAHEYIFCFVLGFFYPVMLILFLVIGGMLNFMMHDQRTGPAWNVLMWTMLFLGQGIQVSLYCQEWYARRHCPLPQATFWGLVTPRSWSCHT

[6] = Plasma clearance in rat at 5 mg/kg, iv; format: ADME, organism-based; set-up: dose 5 mg/kg, route intravenous
In short: (§1)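 Single-dose pharmacokinetics given iv or orally to mouse (10 mg/kg), rat (5 mg/kg) and dog (2.5 mg/kg). Half-life, Cmax, AUC, plasma clearance, volume of distribution and oral bioavailability were derived from plasma levels. Values are means, n = 3 unless stated otherwise.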

[7] = AUC in rat at 5 mg/kg, iv; format: ADME, organism-based; set-up: dose 5 mg/kg, route intravenous; conditions: plasma; in short: as §1
[8] = Volume of distribution at terminal phase in rat at 5 mg/kg, iv; format: ADME, organism-based; set-up: dose 5 mg/kg, route intravenous; conditions: in vivo, read-out: Vbeta; in short: as §1
[9] = Half life in DIO mouse at 10 mg/kg, po; format: ADME, organism-based; set-up: dose 10 mg/kg, route oral; conditions: in vivo; in short: as §1
[10] = Cmax in DIO mouse at 10 mg/kg, po; format: ADME, organism-based; set-up: dose 10 mg/kg, route oral; conditions: in vivo; in short: as §1
[11] = AUC in DIO mouse at 10 mg/kg, po; format: ADME, organism-based; set-up: dose 10 mg/kg, route oral; conditions: plasma; in short: as §1
[12] = Half life in rat at 5 mg/kg, iv; format: ADME, organism-based; set-up: dose 5 mg/kg, route intravenous; conditions: in vivo; in short: as §1
[13] = Half life in rat at 5 mg/kg, po; format: ADME, organism-based; set-up: dose 5 mg/kg, route oral; conditions: in vivo; in short: as §1
[14] = Cmax in rat at 5 mg/kg, po; format: ADME, organism-based; set-up: dose 5 mg/kg, route oral; conditions: in vivo; in short: as §1
[15] = AUC in rat at 5 mg/kg, po; format: ADME, organism-based; set-up: dose 5 mg/kg, route oral; conditions: plasma; in short: as §1
[16] = Oral bioavailability in rat at 5 mg/kg; format: ADME, organism-based; conditions: in vivo; in short: as §1
[17] = Half life in dog at 2.5 mg/kg, iv; format: ADME, organism-based, Canis lupus familiaris; set-up: dose 2.5 mg/kg, route intravenous; conditions: in vivo; in short: as §1
[18] = Volume of distribution at terminal phase in dog at 2.5 mg/kg, iv; format: ADME, organism-based, Canis lupus familiaris; set-up: dose 2.5 mg/kg, route intravenous; conditions: in vivo, read-out: Vbeta; in short: as §1
[19] = AUC in dog at 2.5 mg/kg, iv; format: ADME, organism-based, Canis lupus familiaris; set-up: dose 2.5 mg/kg, route intravenous; conditions: plasma; in short: as §1
[20] = Plasma clearance in dog at 2.5 mg/kg, iv; format: ADME, organism-based, Canis lupus familiaris; set-up: dose 2.5 mg/kg, route intravenous; in short: as §1
[21] = Half life in dog at 2.5 mg/kg, po; format: ADME, organism-based, Canis lupus familiaris; set-up: dose 2.5 mg/kg, route oral; conditions: in vivo; in short: as §1
[22] = Cmax in dog at 2.5 mg/kg, po; format: ADME, organism-based, Canis lupus familiaris; set-up: dose 2.5 mg/kg, route oral; conditions: in vivo; in short: as §1
[23] = AUC in dog at 2.5 mg/kg, po; format: ADME, organism-based, Canis lupus familiaris; set-up: dose 2.5 mg/kg, route oral; conditions: plasma; in short: as §1
[24] = Oral bioavailability in dog at 2.5 mg/kg; format: ADME, organism-based, Canis lupus familiaris; conditions: in vivo; in short: as §1
Mus musculus [25] = experiment: Decrease in body weight in DIO C57BL/6J mouse at 3 mg/kg, po bid after 7 days; format: functional, organism-based; set-up: dose 3 mg/kg
In short: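 DIO mice kept on high-fat diet ad libitum were dosed orally for four weeks, either 3 mg/kg bid in 1% Tween-80/water or a reference at 10 mg/kg qd, alongside a vehicle group. Body weight was measured on days 1, 5, 7, 14 and 27 and expressed as change in grams from day zero. Mean ± SEM, n = 9, compared with vehicle.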

Mus musculus [26] = experiment: Decrease in liver triglyceride level in DIO C57BL/6J mouse at 3 mg/kg, po after 28 days; format: functional
In short: (§2)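 DIO mice on high-fat diet were dosed orally for four weeks at 3 mg/kg bid in 1% Tween-80/water, or a reference at 10 mg/kg qd. Liver triglycerides were determined on day 28 only. Mean ± SEM, n = 9, compared with vehicle.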

Mus musculus [27] = experiment: Increase in liver triglyceride level in DIO C57BL/6J mouse at 3 mg/kg, po after 28 days; format: ADME, organism-based; set-up: dose 3 mg/kg, route oral; conditions: in vivo, 672 h; in short: as §2
[28] = Cmax in C57BL/6J mouse at 3 mg/kg, po after 1 hr; format: ADME, organism-based; set-up: dose 3 mg/kg, route oral; conditions: in vivo
In short: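 On day 28 of oral dosing at 3 mg/kg bid in DIO mice, plasma drug concentration was measured at 1 h (n = 3) and 17 h (n = 9) after the final dose. Mean ± SEM.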

Mus musculus [29] = experiment: Reduction of chylomicron-derived serum triglyceride level in acute lipid challenged DIO C57BL/6J mouse at 0.3 mg/kg, po; format: functional; set-up: scale not given: the % may be the effect or the level left
In short: (§3)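 DIO mice were dosed orally at 0.3, 3 or 30 mg/kg: bid on days 1–2, fasted overnight, then dosed once on day 3. One hour after the final dose a corn oil bolus was given by gavage, and plasma triglycerides were measured 1 h later. Percent inhibition for the 0.3 and 3 mg/kg doses is relative to the 30 mg/kg dose. Mean ± SEM, n = 9.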

Mus musculus [30] = experiment: Reduction of chylomicron-derived serum triglyceride level in acute lipid challenged DIO C57BL/6J mouse at 3 mg/kg, po; format: functional; set-up: scale not given: the % may be the effect or the level left; in short: as §3
Mus musculus [31] = experiment: Reduction of chylomicron-derived serum triglyceride level in acute lipid challenged DIO C57BL/6J mouse at 30 mg/kg, po; format: functional; set-up: scale not given: the % may be the effect or the level left; in short: as §3
Mus musculus [32] = experiment: Decrease in body weight in DIO C57BL/6J mouse at 3 mg/kg, po bid after 14 days

O=C(Nc1ccc(-c2ccc(C(=O)[C@@H]3CCC[C@H]3C(=O)O)cc2)cc1)Nc1cccc(C(F)(F)F)c1
IC50 [1]: 0.017 µM

N#Cc1ccc(NC(=O)Nc2ccc(-c3ccc(C(=O)[C@@H]4CCC[C@H]4C(=O)O)cc3)cc2)cc1
IC50 [1]: 0.603 µM

O=C(Nc1ccccc1)Nc1ccc(-c2ccc(C(=O)[C@@H]3CCC[C@H]3C(=O)O)cc2)cc1
IC50 [2]: 0.007 µM | IC50 [1]: 0.024 µM | Activity [3]: inactive | Activity [4]: inactive | Activity [5]: inactive | clearance [6]: 0.04 L/h/kg | AUC [7]: 145 µg·h/mL | Vd [8]: 0.21 L/kg | half-life [9]: 6.5 h | Cmax [10]: 3.51 µg/mL | AUC [11]: 15.2 µg·h/mL | half-life [12]: 3.9 h | half-life [13]: 2.7 h | Cmax [14]: 8.53 µg/mL | AUC [15]: 80.2 µg·h/mL | bioavailability [16]: 55.2% | half-life [17]: 3.3 h | Vd [18]: 1.21 L/kg | AUC [19]: 11.1 µg·h/mL | clearance [20]: 0.23 L/h/kg | half-life [21]: 3.6 h | Cmax [22]: 2.47 µg/mL | AUC [23]: 5.5 µg·h/mL | bioavailability [24]: 49.2% | Activity (Mus musculus [25]): Active | Activity (Mus musculus [26]): 53.5 mg/dL | Activity (Mus musculus [27]): 88 mg/dL | Cmax [28]: 0.91 µg/mL | Activity (Mus musculus [29]): 73% | Activity (Mus musculus [30]): 93% | Activity (Mus musculus [31]): 100% | Activity (Mus musculus [32]): Active

O=C(Nc1ccccc1)Nc1ccc(-c2ccc(C(=O)[C@@H]3CCC[C@@H]3C(=O)O)cc2)cc1
IC50 [2]: 0.098 µM

O=C(Nc1ccc(-c2ccc(C(=O)[C@@H]3CCC[C@H]3C(=O)O)cc2)cc1)Nc1cccc(Cl)c1
IC50 [1]: 0.019 µM

O=C(Nc1ccc(-c2ccc(C(=O)[C@@H]3CCC[C@H]3C(=O)O)cc2)cc1)Nc1ccc(C(F)(F)F)cc1
IC50 [1]: 0.014 µM
